Active and inactive are the calls of the source. The calls are words filed in the database; no cut-off is given here.
Experiments:
[1] = molecular target: Tyrosine-protein kinase Lyn (Mus musculus) (UniProt P25911); test: Activity of mouse Lyn kinase at 1 uM
Method in brief: (§1)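 Single-point screen in a 226-kinase panel run by an outside service. Test compound at 1 μM with ATP at 10 μM in every assay. Other assay conditions are not given.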

SW480 = test: Antiproliferative activity against human SW480 cells after 96 hrs by BrdU cell proliferation ELISA; type: functional, cell-based; conditions: SW480, 96 h
Method in brief: (§2)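 BrdU incorporation proliferation assay on cultured human tumor lines; IC50 values derived from growth inhibition.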

[2] = molecular target: Ephrin type-B receptor 1 (Homo sapiens) (UniProt P54762); test: Activity of human EphB1 kinase at 1 uM
Method in brief: (§3)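 Single-point kinase profiling: each kinase in a 226-kinase panel tested with compound at 1 μM and ATP at 10 μM in every assay, run by an external screening service.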

PC-3 [3] = test: Induction of apoptosis in human PC3 cells assessed as PARP cleavage at 4 uM after 48 hrs by Western blot method; type: functional, cell-based
PC-3 [4] = test: Cell cycle arrest in human PC3 cells by accumulation at S phase at 1 uM after 24 hrs by flow cytometry relative to control; type: functional
Method in brief: (§4)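 DNA content profiles by flow cytometry of PC-3 prostate tumor cells exposed to drug diluted in DMSO for 24 or 48 h. Phase distribution was compared with DMSO-treated control cells.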

[5] = molecular target: Serine/threonine-protein kinase 3 (Homo sapiens) (UniProt Q13188); test: Activity of human MST2 kinase at 1 uM
[6] = molecular target: Death-associated protein kinase 2 (Homo sapiens) (UniProt Q9UIK4); test: Activity of human DAPK2 kinase at 1 uM; method in brief: as §3
PC-3 [7] = test: Cell cycle arrest in human PC3 cells by accumulation at >4N phase at 1 uM after 24 hrs by flow cytometry relative to control; type: functional
[8] = molecular target: Mitogen-activated protein kinase 14 (Homo sapiens) (UniProt Q16539); test: Activity of human SAPK2a kinase at 1 uM
Method in brief: (§5)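 Single-concentration screen across a 226-kinase panel run by an outside provider; test compound at 1 μM with 10 μM ATP in every assay. Other conditions not detailed.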

[9] = molecular target: Protein kinase C alpha type (Homo sapiens) (UniProt P17252); test: Activity of human PKCalpha kinase at 1 uM; method in brief: as §1
[10] = molecular target: Tyrosine-protein kinase Lck (Homo sapiens) (UniProt P06239); test: Activity of human Lck kinase at 1 uM; method in brief: as §3
PC-3 [11] = test: Cell cycle arrest in human PC3 cells by accumulation at G2/M phase at 1 uM after 48 hrs by flow cytometry relative to control; type: functional; method in brief: as §4
[12] = molecular target: Serine/threonine-protein kinase 17A (Homo sapiens) (UniProt Q9UEE5); test: Activity of human DRAK1 kinase at 1 uM; method in brief: as §3
[13] = molecular target: Tyrosine-protein kinase ZAP-70 (Homo sapiens) (UniProt P43403); test: Activity of human ZAP70 kinase at 1 uM; method in brief: as §1
[14] = molecular target: Rho-associated protein kinase 2 (Rattus norvegicus) (UniProt Q62868); test: Activity of rat ROCK2 kinase at 1 uM; method in brief: as §1
Calu-6 = test: Antiproliferative activity against human Calu6 cells after 96 hrs by BrdU cell proliferation ELISA; type: functional, cell-based; conditions: Calu-6, 96 h; method in brief: as §2
[15] = molecular target: Tyrosine-protein kinase JAK3 (Homo sapiens) (UniProt P52333); test: Activity of human JAK3 kinase at 1 uM
[16] = molecular target: Maternal embryonic leucine zipper kinase (Homo sapiens) (UniProt Q14680); test: Activity of human MELK kinase at 1 uM; method in brief: as §3
[17] = molecular target: Tyrosine-protein kinase receptor UFO (Homo sapiens) (UniProt P30530); test: Inhibition of Axl kinase at 1 uM
Method in brief: (§6)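 Single-point screen within a 226-kinase panel, with compound at 1 μM and ATP at 10 μM in all assays.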

[18] = molecular target: Interleukin-1 receptor-associated kinase 1 (Homo sapiens) (UniProt P51617); test: Activity of human IRAK1 kinase at 1 uM
[19] = molecular target: Serine/threonine-protein kinase PAK 3 (Homo sapiens) (UniProt O75914); test: Activity of human PAK3 kinase at 1 uM; method in brief: as §1
[20] = molecular target: Serine/threonine-protein kinase PAK 6 (Homo sapiens) (UniProt Q9NQU5); test: Activity of human PAK6 kinase at 1 uM; method in brief: as §1
[21] = molecular target: Focal adhesion kinase 1 (Homo sapiens) (UniProt Q05397); test: Activity of human FAK kinase at 1 uM
PC-3 [22] = test: Cell cycle arrest in human PC3 cells by accumulation at G1 phase at 1 uM after 24 hrs by flow cytometry relative to control; type: functional
[23] = molecular target: LIM domain kinase 1 (Homo sapiens) (UniProt P53667); test: Activity of human LIMK1 kinase at 1 uM
[24] = molecular target: Vascular endothelial growth factor receptor 1 (Homo sapiens) (UniProt P17948); test: Activity of human Flt1 kinase at 1 uM; method in brief: as §3
[25] = molecular target: Tyrosine-protein kinase receptor UFO (Homo sapiens) (UniProt P30530); test: Activity of human Axl kinase at 1 uM; method in brief: as §3
PC-3 [26] = test: Cell cycle arrest in human PC3 cells by accumulation at S phase at 4 uM after 48 hrs by flow cytometry relative to control; type: functional; method in brief: as §4
[27] = molecular target: MAP kinase-activated protein kinase 5 (Homo sapiens) (UniProt Q8IW41); test: Activity of human PRAK kinase at 1 uM; method in brief: as §1
[28] = molecular target: Inhibitor of nuclear factor kappa-B kinase subunit alpha (Homo sapiens) (UniProt O15111); test: Activity of human IKKalpha kinase at 1 uM; method in brief: as §3
[29] = molecular target: Proto-oncogene tyrosine-protein kinase receptor Ret (Homo sapiens) (UniProt P07949); test: Activity of human Ret kinase at 1 uM; method in brief: as §5
[30] = molecular target: Fibroblast growth factor receptor 1 (Homo sapiens) (UniProt P11362); test: Activity of human FGFR1 kinase at 1 uM; method in brief: as §3
[31] = molecular target: ALK tyrosine kinase receptor (Homo sapiens) (UniProt Q9UM73); test: Activity of human ALK kinase at 1 uM
[32] = molecular target: Insulin-like growth factor 1 receptor (Homo sapiens) (UniProt P08069); test: Activity of human IGF1R kinase at 1 uM
[33] = molecular target: Ephrin type-B receptor 1 (Homo sapiens) (UniProt P54762); test: Inhibition of EphB1 kinase at 1 uM; method in brief: as §6
Mus musculus = test: Toxicity in human HCT116 cells xenografted into athymic nude NCR nu/nu mouse assessed as decrease in body weight at 30 mg/kg, QD after 21 days; type: organism-based, HCT-116; set-up: dose 30 mg/kg; scale not given: the % may be the effect or the level left; conditions: in vivo, 504 h
Method in brief: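 Female athymic nude NCR nu/nu mice were given HCT-116 cells (1 × 10^6) s.c. in the right flank. Drug in 10% hydroxypropyl-β-cyclodextrin/5% sodium bicarbonate was given orally (QD or BID) for 21 days. Body weight loss was recorded at the end of treatment, and neutrophil counts were also followed for the BID regimen.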

[34] = molecular target: Serine/threonine-protein kinase WNK3 (Homo sapiens) (UniProt Q9BYP7); test: Activity of human WNK3 kinase at 1 uM; method in brief: as §1
PC-3 [35] = test: Cell cycle arrest in human PC3 cells by accumulation at G1 phase at 4 uM after 24 hrs by flow cytometry relative to control; type: functional; method in brief: as §4
[36] = molecular target: Serine/threonine-protein kinase Sgk2 (Homo sapiens) (UniProt Q9HBY8); test: Activity of human SGK2 kinase at 1 uM; method in brief: as §1
PC-3 [37] = test: Induction of apoptosis in human PC3 cells assessed as PARP cleavage at 0.25 uM after 24 hrs by Western blot method; type: functional, cell-based

Sequence of Ephrin type-B receptor 1 (Homo sapiens) (P54762 whole entry): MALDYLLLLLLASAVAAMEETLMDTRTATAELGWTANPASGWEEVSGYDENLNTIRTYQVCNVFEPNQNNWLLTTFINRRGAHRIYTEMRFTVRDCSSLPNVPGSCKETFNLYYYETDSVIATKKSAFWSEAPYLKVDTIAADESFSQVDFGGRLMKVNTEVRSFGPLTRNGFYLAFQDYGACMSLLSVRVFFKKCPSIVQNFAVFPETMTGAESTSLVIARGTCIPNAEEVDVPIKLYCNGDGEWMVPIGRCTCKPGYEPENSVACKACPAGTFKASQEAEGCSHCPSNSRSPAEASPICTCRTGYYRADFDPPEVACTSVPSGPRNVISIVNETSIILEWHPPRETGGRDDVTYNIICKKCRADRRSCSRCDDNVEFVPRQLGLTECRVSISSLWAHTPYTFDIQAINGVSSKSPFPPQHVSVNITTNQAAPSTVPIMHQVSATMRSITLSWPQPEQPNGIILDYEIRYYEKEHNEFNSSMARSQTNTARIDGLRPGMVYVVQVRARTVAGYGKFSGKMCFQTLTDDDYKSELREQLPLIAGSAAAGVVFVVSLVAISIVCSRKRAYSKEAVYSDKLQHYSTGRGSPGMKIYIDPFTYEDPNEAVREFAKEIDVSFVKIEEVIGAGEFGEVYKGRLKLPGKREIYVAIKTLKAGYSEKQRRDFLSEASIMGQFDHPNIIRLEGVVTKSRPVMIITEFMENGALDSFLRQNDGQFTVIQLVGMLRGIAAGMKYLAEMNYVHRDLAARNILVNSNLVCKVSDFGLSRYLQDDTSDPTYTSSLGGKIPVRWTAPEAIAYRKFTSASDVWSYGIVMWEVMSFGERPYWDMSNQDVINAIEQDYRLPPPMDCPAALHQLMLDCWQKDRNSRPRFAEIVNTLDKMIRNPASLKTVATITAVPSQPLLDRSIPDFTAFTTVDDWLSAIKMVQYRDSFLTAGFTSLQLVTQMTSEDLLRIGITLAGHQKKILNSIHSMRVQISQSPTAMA
Sequence of Tyrosine-protein kinase receptor UFO (Homo sapiens) (P30530 whole entry): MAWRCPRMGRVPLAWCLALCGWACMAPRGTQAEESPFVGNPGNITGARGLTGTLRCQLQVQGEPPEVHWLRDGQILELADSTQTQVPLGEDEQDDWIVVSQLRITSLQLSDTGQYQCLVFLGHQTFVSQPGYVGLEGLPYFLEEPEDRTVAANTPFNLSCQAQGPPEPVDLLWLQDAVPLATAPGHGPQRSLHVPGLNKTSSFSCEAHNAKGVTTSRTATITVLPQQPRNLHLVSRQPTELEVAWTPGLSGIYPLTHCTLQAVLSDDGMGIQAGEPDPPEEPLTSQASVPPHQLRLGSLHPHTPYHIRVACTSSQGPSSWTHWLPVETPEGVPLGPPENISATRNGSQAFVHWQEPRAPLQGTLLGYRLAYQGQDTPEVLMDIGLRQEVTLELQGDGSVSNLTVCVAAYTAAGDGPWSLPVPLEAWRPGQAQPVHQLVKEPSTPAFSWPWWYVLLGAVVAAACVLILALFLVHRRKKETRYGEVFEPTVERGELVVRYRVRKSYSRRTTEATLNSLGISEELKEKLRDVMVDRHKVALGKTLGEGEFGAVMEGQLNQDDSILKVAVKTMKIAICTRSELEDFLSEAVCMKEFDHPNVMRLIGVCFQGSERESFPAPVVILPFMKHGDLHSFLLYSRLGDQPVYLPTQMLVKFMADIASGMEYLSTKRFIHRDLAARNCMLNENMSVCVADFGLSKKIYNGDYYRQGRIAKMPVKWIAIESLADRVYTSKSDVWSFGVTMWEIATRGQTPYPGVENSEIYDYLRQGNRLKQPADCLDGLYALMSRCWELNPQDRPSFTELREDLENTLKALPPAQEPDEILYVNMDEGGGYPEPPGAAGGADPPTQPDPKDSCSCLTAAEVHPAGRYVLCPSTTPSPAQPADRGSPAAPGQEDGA
Sequence of Rho-associated protein kinase 2 (Rattus norvegicus) (Q62868 whole entry, looked up): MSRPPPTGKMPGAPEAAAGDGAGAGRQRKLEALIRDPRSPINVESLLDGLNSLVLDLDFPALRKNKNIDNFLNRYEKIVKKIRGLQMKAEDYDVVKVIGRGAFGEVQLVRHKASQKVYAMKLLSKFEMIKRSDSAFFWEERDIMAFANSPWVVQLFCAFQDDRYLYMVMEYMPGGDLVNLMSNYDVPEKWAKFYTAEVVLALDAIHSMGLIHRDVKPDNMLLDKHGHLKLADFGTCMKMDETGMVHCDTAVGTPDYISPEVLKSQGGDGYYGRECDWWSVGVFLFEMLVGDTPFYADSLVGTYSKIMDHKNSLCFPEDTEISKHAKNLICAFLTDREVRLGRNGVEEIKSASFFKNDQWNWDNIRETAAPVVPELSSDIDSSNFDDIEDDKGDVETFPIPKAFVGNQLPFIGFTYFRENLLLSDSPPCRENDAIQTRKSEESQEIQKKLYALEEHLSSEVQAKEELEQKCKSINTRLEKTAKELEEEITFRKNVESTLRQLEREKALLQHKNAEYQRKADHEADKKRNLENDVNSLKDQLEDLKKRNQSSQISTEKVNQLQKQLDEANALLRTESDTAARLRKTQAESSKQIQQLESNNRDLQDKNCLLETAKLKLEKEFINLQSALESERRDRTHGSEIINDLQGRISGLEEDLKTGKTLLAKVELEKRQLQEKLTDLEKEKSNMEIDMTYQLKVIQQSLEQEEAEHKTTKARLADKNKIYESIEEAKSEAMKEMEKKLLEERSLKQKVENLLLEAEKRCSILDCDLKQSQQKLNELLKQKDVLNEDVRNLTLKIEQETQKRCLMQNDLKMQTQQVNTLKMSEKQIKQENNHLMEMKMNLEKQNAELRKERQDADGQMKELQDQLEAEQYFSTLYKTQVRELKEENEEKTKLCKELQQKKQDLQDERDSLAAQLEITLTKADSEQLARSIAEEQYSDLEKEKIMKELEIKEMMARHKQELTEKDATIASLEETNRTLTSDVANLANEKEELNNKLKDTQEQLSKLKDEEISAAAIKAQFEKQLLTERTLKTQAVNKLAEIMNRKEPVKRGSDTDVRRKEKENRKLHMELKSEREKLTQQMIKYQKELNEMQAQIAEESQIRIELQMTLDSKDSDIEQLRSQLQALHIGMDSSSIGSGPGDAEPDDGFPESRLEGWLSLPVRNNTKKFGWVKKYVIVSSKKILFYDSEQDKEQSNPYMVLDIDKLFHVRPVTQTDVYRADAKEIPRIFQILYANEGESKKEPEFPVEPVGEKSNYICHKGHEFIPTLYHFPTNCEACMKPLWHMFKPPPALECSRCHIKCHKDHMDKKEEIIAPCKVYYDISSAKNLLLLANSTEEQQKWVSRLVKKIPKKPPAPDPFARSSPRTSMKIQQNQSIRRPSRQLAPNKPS
Sequence of Serine/threonine-protein kinase 17A (Homo sapiens) (Q9UEE5 whole entry): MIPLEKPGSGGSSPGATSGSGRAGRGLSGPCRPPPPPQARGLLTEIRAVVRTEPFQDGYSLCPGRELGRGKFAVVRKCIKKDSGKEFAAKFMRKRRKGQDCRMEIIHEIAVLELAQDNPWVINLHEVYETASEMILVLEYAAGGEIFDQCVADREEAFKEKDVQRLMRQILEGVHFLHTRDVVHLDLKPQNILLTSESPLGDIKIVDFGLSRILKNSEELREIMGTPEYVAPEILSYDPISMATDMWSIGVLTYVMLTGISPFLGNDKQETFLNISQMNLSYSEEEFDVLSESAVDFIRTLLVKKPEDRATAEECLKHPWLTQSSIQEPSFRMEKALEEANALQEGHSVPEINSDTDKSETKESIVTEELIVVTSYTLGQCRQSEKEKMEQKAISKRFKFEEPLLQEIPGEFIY
Sequence of Tyrosine-protein kinase ZAP-70 (Homo sapiens) (P43403 whole entry): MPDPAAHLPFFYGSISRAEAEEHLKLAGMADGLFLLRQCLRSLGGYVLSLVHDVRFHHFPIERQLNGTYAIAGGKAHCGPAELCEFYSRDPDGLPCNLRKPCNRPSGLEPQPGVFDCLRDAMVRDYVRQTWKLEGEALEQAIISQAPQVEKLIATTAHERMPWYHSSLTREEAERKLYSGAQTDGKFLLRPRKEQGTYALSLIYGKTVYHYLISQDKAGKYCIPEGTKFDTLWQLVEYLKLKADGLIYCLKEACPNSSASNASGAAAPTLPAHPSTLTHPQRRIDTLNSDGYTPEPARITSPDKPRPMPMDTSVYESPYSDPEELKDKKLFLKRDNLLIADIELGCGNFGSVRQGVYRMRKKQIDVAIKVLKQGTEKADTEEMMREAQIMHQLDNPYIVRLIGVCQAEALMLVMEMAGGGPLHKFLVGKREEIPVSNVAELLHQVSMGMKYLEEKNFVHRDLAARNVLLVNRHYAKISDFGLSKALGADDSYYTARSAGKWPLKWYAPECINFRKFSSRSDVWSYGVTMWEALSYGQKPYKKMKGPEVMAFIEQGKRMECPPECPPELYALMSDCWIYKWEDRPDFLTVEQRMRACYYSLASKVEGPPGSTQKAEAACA
Sequence of LIM domain kinase 1 (Homo sapiens) (P53667 whole entry, looked up, the tested form may be a part): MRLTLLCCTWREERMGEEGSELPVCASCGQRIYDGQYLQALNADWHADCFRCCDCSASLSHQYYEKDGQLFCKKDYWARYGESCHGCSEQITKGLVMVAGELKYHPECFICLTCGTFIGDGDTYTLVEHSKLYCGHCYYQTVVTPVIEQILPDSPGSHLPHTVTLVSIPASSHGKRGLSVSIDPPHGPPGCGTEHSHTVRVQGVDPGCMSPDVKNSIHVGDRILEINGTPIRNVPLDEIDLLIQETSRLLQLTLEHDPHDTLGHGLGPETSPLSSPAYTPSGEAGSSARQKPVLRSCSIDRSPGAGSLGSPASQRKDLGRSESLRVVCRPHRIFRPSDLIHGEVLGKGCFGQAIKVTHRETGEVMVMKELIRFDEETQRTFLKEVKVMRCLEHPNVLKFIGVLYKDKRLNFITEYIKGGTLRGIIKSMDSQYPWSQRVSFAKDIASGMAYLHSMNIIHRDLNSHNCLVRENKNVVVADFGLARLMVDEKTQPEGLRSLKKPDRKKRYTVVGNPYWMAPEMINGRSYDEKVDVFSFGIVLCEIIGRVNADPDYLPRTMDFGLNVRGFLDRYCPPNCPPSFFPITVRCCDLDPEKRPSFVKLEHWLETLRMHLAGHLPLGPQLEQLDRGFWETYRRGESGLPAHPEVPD

Compound O=C(O)c1ccc(Nc2ncc3c(n2)-c2ccc(Cl)cc2C(c2c(F)cccc2F)=NC3)cc1 [MLN-8054] has an Activity [1] of 52%, an IC50 (SW480) of 860 nM and an Activity [2] of 35%. For the same compound, the Activity (PC-3 [3]) was “Active”, the Activity (PC-3 [4]) was 14.9% and the Activity [5] was 100%. It also gave an Activity [6] of 103%, an Activity (PC-3 [7]) of 3.7% and an Activity [8] of 105%. For the same compound, the Activity [9] was 108%, the Activity [10] was 59% and the Activity (PC-3 [11]) was 59.8%. For the same compound, the Activity [12] was 60%, the Activity [13] was 96% and the Activity [14] was 92%. It also gave an IC50 (Calu-6) of 220 nM, an Activity [15] of 100% and an Activity [16] of 79%. For the same compound, the inhibition [17] was 59%, the Activity [18] was 110% and the Activity [19] was 94%. It also gave an Activity [20] of 108%, an Activity [21] of 110% and an Activity (PC-3 [22]) of 36.1%. For the same compound, the Activity [23] was 110%, the Activity [24] was 65% and the Activity [25] was 41%. For the same compound, the Activity (PC-3 [26]) was 4.9%, the Activity [27] was 110% and the Activity [28] was 114%. It also gave an Activity [29] of 80%, an Activity [30] of 43% and an Activity [31] of 95%. It also gave an Activity [32] of 88%, an inhibition [33] of 65% and an Activity (Mus musculus) of under 2%. For the same compound, the Activity [34] was 88%, the Activity (PC-3 [35]) was 23% and the Activity [36] was 100%. The Activity (PC-3 [37]) was “Active”.
